Source: ChEMBL document CHEMBL1137227, “Identification of a selective inverse agonist for the orphan nuclear receptor estrogen-related receptor alpha” (J Med Chem, 2004)
Several values for one entry are separate records, joined by “and”; a condition that tells them apart may be missing. Identical values can stand only once.

How the values were obtained:
[1] = molecular target: T1, Steroid hormone receptor ERR1 (Homo sapiens) (UniProt P11474); experiment: Percent inhibition of estrogen-related receptor alpha Gal4 activity at 10 uM
T1 sequence (whole entry): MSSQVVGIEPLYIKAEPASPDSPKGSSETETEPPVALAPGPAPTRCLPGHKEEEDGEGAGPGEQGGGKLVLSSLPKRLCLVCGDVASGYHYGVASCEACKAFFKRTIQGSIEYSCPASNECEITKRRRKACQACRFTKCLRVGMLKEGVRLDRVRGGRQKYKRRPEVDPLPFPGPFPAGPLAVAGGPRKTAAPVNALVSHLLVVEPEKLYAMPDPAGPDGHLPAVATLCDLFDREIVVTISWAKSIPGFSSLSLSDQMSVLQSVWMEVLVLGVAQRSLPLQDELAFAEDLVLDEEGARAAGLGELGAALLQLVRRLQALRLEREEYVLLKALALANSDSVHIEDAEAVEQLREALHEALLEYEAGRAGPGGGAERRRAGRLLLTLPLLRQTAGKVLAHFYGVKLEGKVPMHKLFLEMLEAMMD
Summary of the method: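 Gal4-ERRα cell-based cotransfection assay with compound tested at a single concentration of 10 μM. Activity expressed as percent inhibition of ERRα-driven Gal4 signal.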

[2] = molecular target: T2, Steroid hormone receptor ERR1 (Homo sapiens, UniProt P11474); experiment: (§1) Inhibition of estrogen-related receptor alpha Gal4 activity
T2 sequence (P11474 whole entry): T1 sequence (whole entry)

[3] = molecular target: T2, Steroid hormone receptor ERR1; experiment: Inhibition of estrogen-related receptor alpha Gal4 activity; not active
Summary of the method: (§2)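 Cell-based cotransfection assay in Gal4-ERRα format. IC50 fitted by nonlinear regression to 10-dose titration curves and averaged over at least two experiments. Standard error of the mean typically under 30% per experiment. NA means not active under assay conditions.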

[4] = molecular target: T2, Steroid hormone receptor ERR1; experiment: Inhibition of estrogen-related receptor alpha in FP assay
[5] = molecular target: T2, Steroid hormone receptor ERR1; experiment: as §1; summary of the method: as §2; remark: listed apart in the source

inhibition [1] | IC50 [2] | IC50 [3] | IC50 [4] [nM] | IC50 [5] [nM] | SMILES
90% | 1800 nM |  |  |  | CCc1nnc(NC(=O)/C(C#N)=C/c2ccc(OCc3cccc4ccccc34)c(OC)c2)s1
 |  | Not Active |  |  | CCc1nnc(NC(=O)/C(C#N)=C/c2ccc(OCc3c(F)cccc3C(F)(F)F)c(OC)c2)s1
 |  | Not Active |  |  | COc1cc(/C=C(\C#N)C(=O)Nc2nccs2)ccc1OCCOc1c(C)cccc1C
92% | 2600 nM |  |  |  | COc1cc(/C=C(\C#N)C(=O)Nc2nnc(SC)s2)ccc1OCCOc1c(C)cccc1C
 |  |  | 1400 | 2300 | CCC1=NN2C/C(=C/c3ccc(OCCOc4c(C)cccc4C)c(OC)c3)C(=O)N=C2S1
96% | 2000 nM |  |  |  | CCc1nnc(NC(=O)/C(C#N)=C/c2ccc(OCCOc3c(C)cccc3C)c(OC)c2)s1
99% | 750 nM |  |  |  | COc1cc(/C=C(\C#N)C(=O)Nc2nncs2)ccc1OCc1ccc(C(F)(F)F)cc1C(F)(F)F
101% | 1800 nM |  |  |  | CCc1nnc(NC(=O)/C(C#N)=C/c2ccc(OCc3ccccc3OC(F)(F)F)c(OC)c2)s1
103% | 1400 nM |  |  |  | COc1cc(/C=C(\C#N)C(=O)Nc2nncs2)ccc1OCCOc1c(C)cccc1C
109% and 90% | 920 nM and 1500 nM |  |  |  | CCc1nnc(NC(=O)/C(C#N)=C/c2ccc(OCc3ccc(F)cc3C(F)(F)F)c(OC)c2)s1
104% | 1700 nM |  |  |  | COc1cc(/C=C(\C#N)C(=O)Nc2nnc(C(C)(C)C)s2)ccc1OCCOc1c(C)cccc1C
 | 800 nM and 1700 nM |  |  |  | CCc1nnc(NC(=O)/C(C#N)=C/c2ccc(OCc3cc(F)ccc3C(F)(F)F)c(OC)c2)s1
109% |  |  |  |  | COc1cc(/C=C(\C#N)C(=O)Nc2nnc(C(F)(F)F)s2)ccc1OCc1ccc(C(F)(F)F)cc1C(F)(F)F
106% and 104% and 99% | 400 nM and 610 nM and 540 nM |  |  |  | CCc1nnc(NC(=O)/C(C#N)=C/c2ccc(OCc3ccc(C(F)(F)F)cc3C(F)(F)F)c(OC)c2)s1
112% | 1500 nM |  |  |  | COc1cc(/C=C(\C#N)C(=O)Nc2nnc(C(F)(F)F)s2)ccc1OCCOc1c(C)cccc1C
 |  | Not Active |  |  | CCc1nnc(NC(=O)/C(C#N)=C/c2ccc(OCc3cc(C(F)(F)F)ccc3C(F)(F)F)c(OC)c2)s1
105% | 440 nM |  |  |  | COc1cc(/C=C(\C#N)C(=O)Nc2nnc(SC)s2)ccc1OCc1ccc(C(F)(F)F)cc1C(F)(F)F
43% | > 10000 nM |  |  |  | COc1cc(/C=C(\C#N)C(=O)Nc2nnc(C(C)(C)C)s2)ccc1OCc1ccc(C(F)(F)F)cc1C(F)(F)F
57% | 2200 nM |  |  |  | CCc1nnc(NC(=O)/C(C#N)=C/c2ccc(OCc3ccccc3Br)c(OC)c2)s1
105% | 500 nM |  |  |  | COc1cc(/C=C(\C#N)C(=O)Nc2nnc(-c3ccccc3)s2)ccc1OCc1ccc(C(F)(F)F)cc1C(F)(F)F
88% | 3300 nM |  |  |  | CCc1nnc(NC(=O)/C(C#N)=C/c2ccc(OCCOc3c(C)cccc3C)c(OC)c2)o1
74% | 2000 nM |  |  |  | COc1cc(/C=C(\C#N)C(=O)Nc2nnc(-c3ccc(N(C)C)cc3)s2)ccc1OCCOc1c(C)cccc1C
